Measured values collected from several papers.
Cell line: MCF7
Read-out: cell growth or viability

SMILES	test	setting	GI50 [µM]
COc1cc2c(OC)nc3c4cc5c(cc4cc(OCCCN4CCCC4)c3c2cc1OC)OCO5	MTT	72 h	8.6
COc1cc(-c2ccc(-c3ccc(C(=N)N)nc3)s2)cc(OC)c1OC	SRB	–	1.3
COc1ccc(C(=O)/C=C/c2ccccc2Br)cc1S(N)(=O)=O	SRB	48 h	2.9
CN1CCN(c2ccc(Nc3ncc4cc(C#N)c(=O)n(C5CCCC5)c4n3)cc2)CC1	resazurin	96 h	0.15
COc1cccc(Oc2ccccc2NC(=O)CNC(=O)c2cccc3ccccc23)c1	SRB	48 h	0.1
COc1ccc(C(=O)/C=C/c2c(F)cccc2Cl)cc1S(N)(=O)=O	SRB	48 h	2.2
COc1cc2c(OC)nc3c4cc5c(cc4cc(OCCN(C)C)c3c2cc1OC)OCO5	MTT	72 h	> 100
COc1cc(C(CC(=O)c2ccc(Br)cc2)NCCc2ccc(O)c(O)c2)ccc1O (stereo not drawn)	MTT	–	0.02
COc1ccc(C(=O)/C=C/c2cccnc2)cc1S(N)(=O)=O	SRB	48 h	4.9
COc1cc(C(CC(N)=O)NCCc2ccc(O)c(O)c2)ccc1O (stereo not drawn)	MTT	–	26.2
COc1cc2c(cc1O)CC[C@@H]1[C@@H]2CC[C@]2(C)[C@@H](O)CC[C@@H]12	SRB	96 h	0.6
COc1cc(C(CC(C)=O)NCCc2ccc(O)c(O)c2)ccc1O (stereo not drawn)	MTT	–	22.4
CCN(CC)CCOc1cc2cc3c(cc2c2nc(OC)c4cc(OC)c(OC)cc4c12)OCO3	MTT	72 h	≥ 100
COc1ccc(C(=O)/C=C/c2cccc(Cl)c2)cc1S(N)(=O)=O	SRB	48 h	2
COc1cc(C(CC(=O)c2ccc(C)cc2)NCCc2ccc(O)c(O)c2)ccc1O (stereo not drawn)	MTT	–	5.2
COc1cc2c(OC)nc3c4cc5c(cc4cc(OCCN4CCCC4)c3c2cc1OC)OCO5	MTT	72 h	≥ 100
COc1cc2c(Nc3ccc(Br)cc3F)ncnc2cc1OCC1CCN(C)CC1	MTT	72 h	0.25
COc1ccc(C(=O)/C=C/c2ccc3ccccc3c2)cc1S(N)(=O)=O	SRB	48 h	1.6
